Experimental data as given in ChEMBL document CHEMBL1124415, “Acrylamide derivatives as antiallergic agents. 2. Synthesis and structure-activity relationships of N-[4-[4-(diphenylmethyl)-1-piperazinyl]butyl]-3-(3-pyridyl)acryl amides” (J Med Chem, 1989).

Experiments:
Format in all cases: functional
Rattus norvegicus [1] = assay: Antiallergic activity determined by passive cutaneous anaphylaxis assay upon peroral administration of 20 mg/kg in rat; conditions: route oral
Homo sapiens = species on record: Homo sapiens; assay: Inhibitory activity against histamine release in human basophil
Summary of the method: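 Basophils from nonallergic human volunteers, washed in Tris-A buffer pH 7.4 (first wash with 4 mM EDTA), resuspended at 5-10 × 10^6 leukocytes/mL in Tris-ACM pH 7.6; preincubated with compound 15 min at 37 °C, then 45 min with anti-human IgE.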

Cavia porcellus = species on record: Cavia porcellus; assay: Anti-histaminic activity was measured in guinea pig trachea
Summary of the method: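 Zig-zag guinea pig tracheal strips; histamine dose-response curves obtained before and 60 min after adding test compound.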

Rattus norvegicus [2] = assay: Antiallergic activity by passive cutaneous anaphylaxis assay upon peroral administration of 20 mg/kg in rat; conditions: route oral
Rattus norvegicus [3] = species on record: Rattus norvegicus; assay: ED50 value was measured in rat passive cutaneous anaphylaxis (PCA) by linear regression analysis

| Compound | inhibition in vivo at 20 mg/kg (Rattus norvegicus [1]) | also measured |
| --- | --- | --- |
| CCCc1ccc(/C=C/C(=O)NCCCCN2CCN(C(c3ccccc3)c3ccccc3)CC2)cn1 | 44.4% |  |
| Cc1ncc(/C=C/C=C/C(=O)NCCCN2CCN(C(c3ccccc3)c3ccccc3)CC2)c(CO)c1O | 9.8% |  |
| C/C(=C\C(=O)NCCCCN1CCN(C(c2ccccc2)c2ccccc2)CC1)c1cccnc1 | 52.2% |  |
| O=C(/C=C/c1cncc(O)c1)NCCCCN1CCN(C(c2ccccc2)c2ccccc2)CC1 | 28.8% |  |
| CN1CCC(=C2c3ccccc3CC(=O)c3sccc32)CC1 [KETOTIFEN] |  | IC50 (Homo sapiens): > 100000 nM; IC50 (Cavia porcellus): 1.6 nM; ED50 (Rattus norvegicus [2]): 16.3 mg/kg |
| O=C(/C=C/C=C/c1cccnc1)NCCCN1CCN(C(c2ccccc2)c2ccccc2)CC1 | 40.4% |  |
| Cc1ccc(/C=C/C=C/C(=O)NCCCCN2CCN(C(c3ccccc3)c3ccccc3)CC2)cn1 | 68.8% |  |
| Cc1ncccc1/C=C/C(=O)NCCCCN1CCN(C(c2ccccc2)c2ccccc2)CC1 | 68.8% |  |
| Cc1ccc(/C=C/C(=O)NCCCCN2CCN(C(c3ccccc3)c3ccccc3)CC2)cn1 [TAGORIZINE] | 81.9% | IC50 (Homo sapiens): 34000 nM; IC50 (Cavia porcellus): 120 nM; ED50 (Rattus norvegicus [3]): 3.3 mg/kg |
| Cc1cc(/C=C/C(=O)NCCCCN2CCN(C(c3ccccc3)c3ccccc3)CC2)cnc1C | 40.5% |  |
| O=C(/C=C/c1cccnc1)NCCCCN1CCN(C(c2ccccc2)c2ccc(Cl)cc2)CC1 (stereo not drawn) | 19.9% |  |
| COc1cncc(/C=C/C(=O)NCCCCN2CCN(C(c3ccccc3)c3ccccc3)CC2)c1 | 7.6% |  |
| Cc1ccc(C(c2ccccc2)N2CCN(CCCCNC(=O)/C=C/c3ccc(C)nc3)CC2)cc1 (stereo not drawn) | 73.9% |  |
| Cc1ccc(/C=C/C=C/C(=O)NCCCN2CCN(C(c3ccccc3)c3ccccc3)CC2)cn1 |  | inhibition in vivo at 20 mg/kg (Rattus norvegicus [2]): 35.8% |
| Cc1ccc(C(c2ccc(C)cc2)N2CCN(CCCCNC(=O)/C=C/c3cccnc3)CC2)cc1 | 20.2% |  |
| O=C(NCCCCN1CCN(C(c2ccccc2)c2ccccc2)CC1)/C(=C/c1cccnc1)c1ccccc1 | 58% |  |
| Cc1ccc(C(c2ccccc2)N2CCN(CCCCNC(=O)/C=C/c3cccnc3)CC2)cc1C (stereo not drawn) | 5.4% |  |
| O=C(/C=C/c1cncc(Br)c1)NCCCCN1CCN(C(c2ccccc2)c2ccccc2)CC1 | 47.5% |  |
| CCSc1ccc(/C=C/C(=O)NCCCCN2CCN(C(c3ccccc3)c3ccccc3)CC2)cn1 | 18.6% |  |
| O=C(/C=C/c1ccc(Cl)nc1)NCCCCN1CCN(C(c2ccccc2)c2ccccc2)CC1 | 49.3% |  |
| CCCOc1ccc(/C=C/C(=O)NCCCCN2CCN(C(c3ccccc3)c3ccccc3)CC2)cn1 | 7.5% |  |
| Cc1cccc(C(c2ccccc2)N2CCN(CCCCNC(=O)/C=C/c3cccnc3)CC2)c1 (stereo not drawn) | 19% |  |
| Cc1ccc(CCC(=O)NCCCCN2CCN(C(c3ccccc3)c3ccccc3)CC2)cn1 | 24.9% |  |
| Cc1ncc(/C=C/C=C/C(=O)NCCCCN2CCN(C(c3ccccc3)c3ccccc3)CC2)c(CO)c1O | 16.4% |  |
| CCOc1ccc(/C=C/C(=O)NCCCCN2CCN(C(c3ccccc3)c3ccccc3)CC2)cn1 | 33.9% |  |
| COc1ccc(/C=C/C(=O)NCCCCN2CCN(C(c3ccccc3)c3ccccc3)CC2)cn1 | 41% |  |
| O=C(/C=C/c1cccnc1)NCCCCN1CCN(C(c2ccc(Cl)cc2)c2ccc(Cl)cc2)CC1 | 5.4% |  |

| Compound | inhibition in vivo at 20 mg/kg (Rattus norvegicus [1]) | also measured |
| --- | --- | --- |
| Cc1ncc(/C=C/C(=O)NCCCCN2CCN(C(c3ccccc3)c3ccccc3)CC2)c(CO)c1O | 53.7% |  |
| Cc1ccc(/C=C/C(=O)NCCCCN2CCN(C(c3ccccc3)c3ccccc3)CC2)c(C)n1 | 66.8% |  |
| O=C(/C=C/c1cncc(F)c1)NCCCCN1CCN(C(c2ccccc2)c2ccccc2)CC1 | 65% |  |
| COc1ccc(C(c2ccccc2)N2CCN(CCCCNC(=O)/C=C/c3cccnc3)CC2)cc1 (stereo not drawn) | 40.9% |  |
| O=C(/C=C/c1cccnc1Cl)NCCCCN1CCN(C(c2ccccc2)c2ccccc2)CC1 | < 39.3% |  |
| O=C(/C=C/C=C/c1cccnc1)NCCCCN1CCN(C(c2ccccc2)c2ccccc2)CC1 | 66.4% |  |
| O=C(/C=C/c1ccc(-c2ccccc2)nc1)NCCCCN1CCN(C(c2ccccc2)c2ccccc2)CC1 | 3.2% |  |
| CCC/C(=C\c1cccnc1)C(=O)NCCCCN1CCN(C(c2ccccc2)c2ccccc2)CC1 | 44.2% |  |
| O=C(/C=C/c1cccnc1)NCCCCN1CCC(OC(c2ccccc2)c2ccccc2)CC1 | 42.2% |  |
| CNc1ncccc1/C=C/C(=O)NCCCCN1CCN(C(c2ccccc2)c2ccccc2)CC1 | 45.2% |  |
| Cc1ncc(/C=C/C(=O)NCCCCN2CCN(C(c3ccccc3)c3ccccc3)CC2)c2c1OC(C)(C)OC2 | 17% |  |
| CC(C)c1ccc(/C=C/C(=O)NCCCCN2CCN(C(c3ccccc3)c3ccccc3)CC2)cn1 | 38.9% |  |
| CCCCCOc1ccc(/C=C/C(=O)NCCCCN2CCN(C(c3ccccc3)c3ccccc3)CC2)cn1 | 14.9% |  |
| Cc1ccc(C(c2ccccc2)N2CCN(CCCCNC(=O)/C=C/c3cccnc3)CC2)cc1 (stereo not drawn) | 82.9% |  |
| C/C(=C\c1cccnc1)C(=O)NCCCCN1CCN(C(c2ccccc2)c2ccccc2)CC1 | 78.9% |  |
| CC/C(=C\c1cccnc1)C(=O)NCCCCN1CCN(C(c2ccccc2)c2ccccc2)CC1 | 67.8% |  |
| C/C(=C\c1ccc(C)nc1)C(=O)NCCCCN1CCN(C(c2ccccc2)c2ccccc2)CC1 | 58.2% |  |
| O=C(/C=C/c1cccnc1)NCCCCN1CCC(C(O)(c2ccccc2)c2ccccc2)CC1 | 35.1% |  |
| O=C(/C=C/c1cncc(Cl)c1)NCCCCN1CCN(C(c2ccccc2)c2ccccc2)CC1 | 66.4% |  |
| Cc1ccc(/C=C/C(=O)NCCCCN2CCC(=C(c3ccccc3)c3ccccc3)CC2)cn1 | 99.5% |  |
| O=C(/C=C/c1cccnc1)NCCCCN1CCN(C(c2ccccc2)c2ccccc2)CC1 | 62.3% |  |
| O=C(CCc1cccnc1)NCCCCN1CCN(C(c2ccccc2)c2ccccc2)CC1 | 28.1% |  |
| O=C(/C=C/c1cccnc1)NCCCCN1CCC(=C(c2ccccc2)c2ccccc2)CC1 | 85.9% |  |
| CCCCc1ccc(/C=C/C(=O)NCCCCN2CCN(C(c3ccccc3)c3ccccc3)CC2)cn1 | 22.2% |  |
| O=C(/C=C/c1ccc(Oc2ccccc2)nc1)NCCCCN1CCN(C(c2ccccc2)c2ccccc2)CC1 | 45.6% |  |
| O=C(/C=C/c1cccnc1)NCCCCN1CCN(C(c2ccccc2)c2ccc(F)cc2)CC1 (stereo not drawn) | 53.8% |  |
